Assay results: ChEMBL document CHEMBL1154748, “4-Pyridylanilinothiazoles that selectively target von Hippel-Lindau deficient renal cell carcinoma cells by inducing autophagic cell death” (2010)

Test: Ratio of IC50 for human RCC4-VHL cells to IC50 for VHL-null human RCC4 cells
Type: functional
Settings: not given
In short: (§1)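 XTT read-out: 5000 cells/well plated, vehicle or drug added next day, 4-day exposure. Then phenol red-free medium with 0.3 mg/mL XTT, 20% FCS and 2.65 μg/mL N-methyldibenzopyrazine methyl sulfate, 1-2 h at 37 °C, absorbance at 450 nm. GI50 by linear interpolation; single determinations in triplicate. Ratio is the intraexperiment RCC4-VHL GI50 / RCC4 GI50.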

SMILES | RatioGI50
Cc1cccc(Nc2nc(-c3ccncc3)c(CN(C)C)s2)c1 | 2.3
COc1cccc(Nc2nc(-c3ccncc3)cs2)c1 | 17
CCc1cc(-c2csc(Nc3cccc(C)c3)n2)ccn1 | >6.3
COc1cc(-c2csc(Nc3cccc(C)c3)n2)ccn1 | 1.2
Cc1cccc(Nc2nc(-c3ccnc(Cl)c3)cs2)c1 | 3.8
Clc1cccc(Nc2nc(-c3ccncc3)cs2)c1 | 5
Cc1cccc(Nc2nc(-c3ccnc(Br)c3)cs2)c1 | 4.3
Clc1ccc(Nc2nc(-c3ccncc3)cs2)cc1Cl | >3
Oc1cccc(Nc2nc(-c3ccncc3)cs2)c1 | >3
Cc1cccc(Nc2nc(-c3ccncc3)c(CN3CCOCC3)s2)c1 | 4.8
COc1ccc(Nc2nc(-c3ccncc3)cs2)cc1 | 3.6
CCc1cnccc1-c1csc(Nc2cccc(C)c2)n1 | 2.8
Fc1ccc(Nc2nc(-c3ccncc3)cs2)cc1 | >7
CCN(CC)Cc1sc(Nc2cccc(C)c2)nc1-c1ccncc1 | 1.4
Cc1cccc(Nc2nc(-c3ccncc3)c(CCCO)s2)c1 | 3.7
Cc1cccc(N(C)c2nc(-c3ccncc3)cs2)c1 | 0.6
Cc1sc(Nc2ccc3c(c2)CCC3)nc1-c1ccncc1 | 1.5
Cc1ccc(Nc2nc(-c3ccncc3)cs2)cc1O | 4.6
Cc1cccc(Nc2nc(-c3ccncc3)cs2)c1 | 19
COC(=O)/C=C/c1sc(Nc2cccc(C)c2)nc1-c1ccncc1 | 2.8
Cc1ccc(Nc2nc(-c3ccncc3)cs2)cc1 | 20
Clc1ccc(Nc2nc(-c3ccncc3)cs2)cc1 | >2
OCc1sc(Nc2ccccc2)nc1-c1ccncc1 | >1.3

SMILES | RatioGI50
CN(C)CCOc1ccc(Nc2nc(-c3ccncc3)cs2)cc1 | 1.3
CCN(c1cccc(C)c1)c1nc(-c2ccncc2)cs1 | 0.6
Cc1cccc(Nc2nc(-c3ccncc3)c(CO)s2)c1 | 2.4
CN(C)CCc1ccc(Nc2nc(-c3ccncc3)cs2)cc1 | 1.2
Cc1cccc(Nc2nc(-c3ccncc3Br)cs2)c1 | >10
Cc1cccc(Nc2nc(-c3ccccn3)cs2)c1 | 0.9
Cc1cccc(Nc2nc(-c3ccncc3)c(CCCN3CCOCC3)s2)c1 | 1.6
Brc1cccc(Nc2nc(-c3ccncc3)cs2)c1 | >3.2
COc1ccc(Nc2nc(-c3ccncc3)cs2)cc1OC | 1.9
c1ccc(Nc2nc(-c3ccncc3)cs2)cc1 | >10
Cc1cccc(Nc2nc(-c3ccncc3C)cs2)c1 | >7.7
Cc1cccc(Nc2nc(Cc3ccncc3)cs2)c1 | 24.4
Cc1cc(Nc2nc(-c3ccncc3)cs2)ccc1O | 2.3
Cc1cccc(Nc2nc(-c3cc(Cl)nc(Cl)c3)cs2)c1 | 2.3
OCCc1ccc(Nc2nc(-c3ccncc3)cs2)cc1 | 16
CC(C)c1cccc(Nc2nc(-c3ccncc3)cs2)c1 | 1.4
C#Cc1cnccc1-c1csc(Nc2cccc(C)c2)n1 | 4.4
CC(=O)Nc1cnccc1-c1csc(Nc2cccc(C)c2)n1 | 1
Cc1cccc(Nc2nc(-c3ccnc(C#CCO)c3)cs2)c1 | 1.6
Cc1cccc(Nc2nc(-c3ccnc(CCCO)c3)cs2)c1 | >7.7
Cc1ccc(Nc2nc(-c3ccncc3)c(CO)s2)cc1 | 1.2
Cc1cc(C)cc(Nc2nc(-c3ccncc3)cs2)c1 | >9

Test: Growth inhibition of VHL-null human RCC4 cells after 4 days by XTT assay
Type: functional
Settings: RCC4, 96 h
In short: as §1

SMILES | GI50 [µM]
Cc1cccc(CNc2nc(-c3ccncc3)cs2)c1 | > 40
Cc1cccc(Nc2nc(-c3ccncc3)c(CN(C)C)s2)c1 | 16
COc1cccc(Nc2nc(-c3ccncc3)cs2)c1 | 3
CCc1cc(-c2csc(Nc3cccc(C)c3)n2)ccn1 | 6.4
COc1cc(-c2csc(Nc3cccc(C)c3)n2)ccn1 | 28.7
Cc1cccc(Nc2nc(-c3ccnc(Cl)c3)cs2)c1 | 2.2
Oc1ccc(Nc2nc(-c3cccnc3)cs2)cc1 | > 40
Clc1cccc(Nc2nc(-c3ccncc3)cs2)c1 | 3
Cc1cccc(Nc2nc(-c3ccnc(Br)c3)cs2)c1 | 2
COc1cc(Nc2nc(-c3ccncc3)cs2)cc(OC)c1OC | > 40
Cc1cccc(Nc2nc(-c3ccnc(C)c3)cs2)c1 | > 40
Clc1ccc(Nc2nc(-c3ccncc3)cs2)cc1Cl | 13.5
Fc1cccc(Nc2nc(-c3ccncc3)cs2)c1 | > 40
Fc1cccc(F)c1Nc1nc(-c2ccncc2)cs1 | > 40
Oc1cccc(Nc2nc(-c3ccncc3)cs2)c1 | 28.5
Cc1cccc(Nc2nc(-c3ccncc3)c(CN3CCOCC3)s2)c1 | 2.5
Cc1cccc(N(CCO)c2nc(-c3ccncc3)cs2)c1 | > 40
Cc1cccc(Nc2nc(-c3cc[n+]([O-])cc3)cs2)c1 | > 40
FC(F)(F)c1ccc(Nc2nc(-c3ccncc3)cs2)cc1 | > 40
COc1ccc(Nc2nc(-c3ccncc3)cs2)cc1 | 14
Cc1cccc(Nc2nc(-c3ccncc3)c(C=O)s2)c1 | 15
CCc1cnccc1-c1csc(Nc2cccc(C)c2)n1 | 6.2
Fc1ccc(Nc2nc(-c3ccncc3)cs2)cc1 | 6
CCN(CC)Cc1sc(Nc2cccc(C)c2)nc1-c1ccncc1 | 13
Cc1cccc(Nc2nc(-c3ccncc3)c(CCCO)s2)c1 | 3.6
Cc1cccc(N(C)c2nc(-c3ccncc3)cs2)c1 | 28
Cc1sc(Nc2ccc3c(c2)CCC3)nc1-c1ccncc1 | 12

SMILES | GI50 [µM]
Cc1ccc(Nc2nc(-c3ccncc3)cs2)cc1O | 12
Cc1cccc(Nc2nc(-c3ccncc3)cs2)c1 | 2.1
FC(F)(F)c1cccc(Nc2nc(-c3ccncc3)cs2)c1 | > 40
O=[N+]([O-])c1cccc(Nc2nc(-c3ccncc3)cs2)c1 | > 40
c1cc(-c2csc(Nc3ccc4c(c3)OCO4)n2)ccn1 | > 40
O=[N+]([O-])c1ccccc1Nc1nc(-c2ccncc2)cs1 | > 40
COC(=O)/C=C/c1sc(Nc2cccc(C)c2)nc1-c1ccncc1 | 2.5
Cc1ccc(Nc2nc(-c3ccncc3)cs2)cc1 | 2.5
Clc1ccc(Nc2nc(-c3ccncc3)cs2)cc1 | 38
OCc1sc(Nc2ccccc2)nc1-c1ccncc1 | 30
CN(C)CCOc1ccc(Nc2nc(-c3ccncc3)cs2)cc1 | 60
CCN(c1cccc(C)c1)c1nc(-c2ccncc2)cs1 | 40
Cc1cccc(Nc2nc(-c3ccncc3)c(CO)s2)c1 | 7
CN(C)CCc1ccc(Nc2nc(-c3ccncc3)cs2)cc1 | 50
Cc1cccc(Nc2nc(-c3ccncc3)c(C(=O)NCCCN3CCOCC3)s2)c1 | > 40
Cc1cccc(Nc2nc(-c3ccncc3Br)cs2)c1 | 3.9
Cc1cccc(Nc2nc(-c3ccccn3)cs2)c1 | 37
Cc1cccc(Nc2nc(-c3ccncc3)c(CCCN3CCOCC3)s2)c1 | 5.8
Brc1cccc(Nc2nc(-c3ccncc3)cs2)c1 | 12.4
COc1ccc(Nc2nc(-c3ccncc3)cs2)cc1OC | 24
c1ccc(Nc2nc(-c3ccncc3)cs2)cc1 | 7
Cc1cccc(Nc2nc(-c3ccncc3C)cs2)c1 | 5.2
Cc1cccc(Nc2nc(Cc3ccncc3)cs2)c1 | 20.3
O=C(Nc1nc(-c2ccncc2)cs1)c1ccccc1 | > 40
Cc1cc(Nc2nc(-c3ccncc3)cs2)ccc1O | 70
Cc1cccc(Nc2nc(-c3cc(Cl)nc(Cl)c3)cs2)c1 | 15
c1ccc(Nc2nc(-c3cccnc3)cs2)cc1 | > 40

SMILES | GI50 [µM]
OCCc1ccc(Nc2nc(-c3ccncc3)cs2)cc1 | 5
Cc1ccccc1Nc1nc(-c2ccncc2)cs1 | > 40
CC(C)c1cccc(Nc2nc(-c3ccncc3)cs2)c1 | 17
C#Cc1cnccc1-c1csc(Nc2cccc(C)c2)n1 | 1.35
CC(=O)Nc1cnccc1-c1csc(Nc2cccc(C)c2)n1 | 33.3
N#Cc1cccc(Nc2nc(-c3ccncc3)cs2)c1 | > 40
Cc1cccc(Nc2nc(-c3cccnc3)cs2)c1 | > 40
Cc1cccc(Nc2nc(-c3ccnc(C#CCO)c3)cs2)c1 | 9.3
Cc1cccc(Nc2nc(-c3ccnc(CCCO)c3)cs2)c1 | 5.2
Cc1ccc(Nc2nc(-c3ccncc3)c(CO)s2)cc1 | 14
Cc1ccc(C(=O)Nc2nc(-c3ccncc3)cs2)cc1 | > 40
CC(C)(C)c1cccc(Nc2nc(-c3ccncc3)cs2)c1 | > 40
Cc1cc(C)cc(Nc2nc(-c3ccncc3)cs2)c1 | 4.5
COc1ccc(C(=O)Nc2nc(-c3ccncc3)cs2)cc1 | > 40
Cc1cccc(Nc2nc(-c3ccncc3)c(C(=O)NCCN(C)C)s2)c1 | > 40
FC(F)(F)c1ccccc1Nc1nc(-c2ccncc2)cs1 | > 40
Cc1cccc(Nc2nc(Cc3cccnc3)cs2)c1 | > 40
Cc1cccc(Nc2nc(-c3ccncc3N)cs2)c1 | > 40
CCOC(=O)c1sc(Nc2cccc(C)c2)nc1-c1ccncc1 | > 40
N#Cc1ccc(Nc2nc(-c3ccncc3)cs2)cc1 | > 40
CCOC(=O)c1sc(Nc2ccc3c(c2)CCC3)nc1-c1ccncc1 | > 40
Cc1cccc(C)c1Nc1nc(-c2ccncc2)cs1 | > 40
COC(=O)CCc1sc(Nc2cccc(C)c2)nc1-c1ccncc1 | > 40
O=[N+]([O-])c1ccc(Nc2nc(-c3ccncc3)cs2)cc1 | > 40
Cc1cccc(C(=O)Nc2nc(-c3ccncc3)cs2)c1 | > 40
COc1cc(Nc2nc(-c3ccncc3)cs2)cc(OC)c1 | > 40
